Results from paper PMC9977173 (Science Advances, 2023).
Where a SMILES comes first, the peptide text is derived from it. Bridges are numbered along the chain shown (N, C = ends). Roman numbers before positions name the chains, in order. The star is where a group is joined. X1 = O=C(Cn1cc(CCCC(=O)*)nn1)NC(COCc1cn(CCO[C@H]2O[C@H](CO)[C@@H](O)[C@H](O)[C@@H]2O)nn1)(COCc1cn(CCO[C@H]2O[C@H](CO)[C@@H](O)[C@H](O)[C@@H]2O)nn1)COCc1cn(CCO[C@H]2O[C@H](CO)[C@@H](O)[C@H](O)[C@@H]2O)nn1

Assays:
[1] = target: T1, CD206 (Homo sapiens, UniProt P22897); conditions: read-out: Kd of mannose; cited from earlier work
[2] = tested on: MB49-Luc orthotopic bladder cancer; conditions: mouse, in vivo
[3] = tested on: EJ cells (CXCR4); assay: CLSM imaging of bsGP; format: cell-based, human
[4] = tested on: CD8^+ T cells and Tregs in tumor; assay: Flow cytometry of tumor T cells; format: in vivo, mouse
[5] = tested on: CD86^+ and CD206^+ TAMs, CD4^+ and CD8^+ T cells proximal to CXCR4^+ tumor cells; assay: Spatial distance of immune cells to CXCR4^+ tumor cells; format: in vivo, mouse
[6] = tested on: NF-κB in RAW264.7 cells; assay: Western blot of NF-κB phosphorylation in RAW264.7 cells; format: cell-based; conditions: 50 μM, 24 hours; compared with mannose
[7] = tested on: EJ xenograft tumor; assay: Antitumor efficiency in EJ xenograft mice; format: in vivo, mouse; conditions: 500 μM, 100 μl, intravenous, five doses
How it was run: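 BALB/c nude mice (6 to 8 weeks, 16 to 18 g) received 5 × 10⁶ EJ cells in 100 µl s.c. in the right flank. Mice were randomised into groups of n = 6. Saline, test compound (500 µM, 100 µl) or plerixafor (100 µM, 100 µl) was given i.v. by tail vein once a day for five doses. Tumor volume was measured by calipers and body weight recorded every other day.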

[8] = tested on: C57BL/6 mice
[9] = tested on: pErk and pAkt (CXCR4 downstream) in EJ cells; assay: Western blot of Erk and Akt phosphorylation in EJ cells; format: cell-based, human
How it was run: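 EJ cells were lysed in buffer with protease inhibitor and centrifuged 15 min; protein was measured by BCA. 30 µg protein was run on SDS-PAGE and transferred to PVDF. Membranes were blocked 1 to 2 h at room temperature in 5% nonfat milk, 0.1% Tween 20, 10 mM TBS. Primary antibody was applied overnight at 4°C, then secondary for 1 to 2 h at room temperature. Detection was by chemiluminescence.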

[10] = tested on: RAW264.7 cells; assay: CLSM imaging of bsGP; format: cell-based; conditions: Cy-labeled bsGP
[11] = tested on: CD86^+ and CD206^+ TAMs, CD4^+ and CD8^+ T cells; assay: Multiplex immunofluorescence of whole tumor slices; format: in vivo, mouse
[12] = tested on: tumor fibrosis in MB49-Luc tumor; assay: Tumor fibrosis; format: in vivo, mouse; conditions: versus saline and PepCXCR4
[13] = Secondary structure by CD and FTIR; format: physicochemical; conditions: CD: 10 μM, deionized water, 25°C, 1 hour; FTIR: 100 μM, distilled water, 60 min
How it was run: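 For CD, test compound (10 µM) was dissolved in deionized water at 25°C for 1 h and scanned at 500 nm/min with 0.5 nm resolution, with solvent background subtracted. For FTIR, samples were freshly prepared at 100 µM in distilled water for 60 min, dried on calcium fluoride tablets and recorded.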

[14] = tested on: EJ cells; assay: Colony formation assay; format: cell-based, human; conditions: versus saline and PepCXCR4
How it was run: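 EJ cells (200 per well) were grown in DMEM in six-well plates at 37°C, 5% CO₂ until visible colonies appeared. Colonies were rinsed twice with saline, fixed in 4% paraformaldehyde for 15 min and stained with Giemsa for 10 to 30 min. They were photographed and counted. Colony formation efficiency = clones/inoculated cells × 100%.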

[15] = tested on: EJ xenograft tumor; conditions: 500 μM, 100 μl, intravenous
[16] = tested on: TNF-α, IL-12, IL-10 and TGF-β; assay: Intratumoral cytokines in homogenized tumor tissues; format: in vivo, mouse; conditions: versus saline and PepCXCR4
[17] = tested on: orthotopic bladder tumor; format: in vivo, mouse; conditions: 500 μM, 100 μl, intravesical instillation
How it was run: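 Once bladder tumor growth was confirmed, test compound (500 µM, 100 µl) was instilled intravesically and kept in the bladder for 60 min. Whole-body fluorescence was scanned with IVIS at 1, 4, 8, 12, 24, 48 and 72 h. The bladder was exteriorised and imaged ex vivo at 1 h after infusion.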

[18] = tested on: MB49-Luc tumor; assay: Antitumor efficiency in MB49-Luc tumor-bearing mice; format: in vivo, mouse; conditions: 500 μM, 100 μl, five doses
[19] = tested on: RAW264.7 cells; assay: Cell viability; format: cell-based; conditions: 50 μM, 24 hours, CCK-8; n = 3
How it was run: (§1)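 Cells were seeded at 5 × 10⁴ per well in RPMI 1640 and cultured overnight at 37°C, 5% CO₂. Test compound was added at 10, 20, 50, 100, 200 or 500 µM for 24 h, then CCK-8 for 2 h at 37°C. Absorbance was read at 450 nm against a 690 nm reference. Viability = (A_s − A_b)/(A_c − A_b) × 100% versus saline-treated wells. Run in triplicate.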

[20] = target: T1, CD206; assay: Microscale thermophoresis binding to CD206; conditions: Kd 3.48 μM versus mannose ~1000 μM
[21] = tested on: EJ cells; assay: Transwell migration assay; format: cell-based, human; conditions: 50 μM, 24 hours; versus saline and PepCXCR4
How it was run: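 EJ cells (1 × 10⁵) in 150 µl serum-free DMEM were placed in the upper Transwell chamber with saline or test compound (50 µM). Complete medium was in the lower chamber. After 24 h, non-migrated cells were swabbed away. Migrated cells were fixed in 4% paraformaldehyde, stained with 0.05% crystal violet for 10 min, photographed and counted.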

[22] = tested on: EJ cells; assay: SEM of nanofibrils on EJ cell surface; format: cell-based, human; conditions: 50 μM, 12 and 24 hours
How it was run: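 EJ cells (1 × 10⁵ per well) were seeded on silicon wafers and cultured 12 h. Saline or test compound (50 µM) was then added for a further 12 and 24 h. The cell surface was examined by scanning electron microscopy.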

[23] = tested on: tumor tissue in orthotopic bladder cancer mice; assay: Tumor penetration by immunofluorescence of frozen sections; format: in vivo, mouse; conditions: Cy-labeled bsGP; distance from vessels, compared with antibody
How it was run: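 Orthotopic EJ xenograft nude mice with tumors of about 200 mm³ received saline or test compound (500 µM, 100 µl) by intravesical instillation. Frozen tumor sections were imaged by confocal microscopy.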

[24] = tested on: EJ cells; assay: Cell viability; format: cell-based, human; conditions: 50 μM, 24 hours, CCK-8; n = 3
How it was run: as §1

[25] = tested on: M2-like (CD206) and M1-like (CD86) macrophages; assay: Flow cytometry of TAM polarization in tumors; format: in vivo, mouse
[26] = tested on: NF-κB in tumor tissues; assay: Western blot of NF-κB phosphorylation in tumor tissues; format: in vivo, mouse; conditions: 500 μM, 100 μl, every 2 days, five times; compared with mannose
[27] = tested on: pErk and pAkt in tumor tissues; assay: Immunohistochemistry of pErk and pAkt in EJ tumor tissues; format: in vivo, mouse; conditions: EJ xenograft, versus saline
[28] = immunofluorescence, versus saline

T1 sequence (P22897 19-1456, species assumed): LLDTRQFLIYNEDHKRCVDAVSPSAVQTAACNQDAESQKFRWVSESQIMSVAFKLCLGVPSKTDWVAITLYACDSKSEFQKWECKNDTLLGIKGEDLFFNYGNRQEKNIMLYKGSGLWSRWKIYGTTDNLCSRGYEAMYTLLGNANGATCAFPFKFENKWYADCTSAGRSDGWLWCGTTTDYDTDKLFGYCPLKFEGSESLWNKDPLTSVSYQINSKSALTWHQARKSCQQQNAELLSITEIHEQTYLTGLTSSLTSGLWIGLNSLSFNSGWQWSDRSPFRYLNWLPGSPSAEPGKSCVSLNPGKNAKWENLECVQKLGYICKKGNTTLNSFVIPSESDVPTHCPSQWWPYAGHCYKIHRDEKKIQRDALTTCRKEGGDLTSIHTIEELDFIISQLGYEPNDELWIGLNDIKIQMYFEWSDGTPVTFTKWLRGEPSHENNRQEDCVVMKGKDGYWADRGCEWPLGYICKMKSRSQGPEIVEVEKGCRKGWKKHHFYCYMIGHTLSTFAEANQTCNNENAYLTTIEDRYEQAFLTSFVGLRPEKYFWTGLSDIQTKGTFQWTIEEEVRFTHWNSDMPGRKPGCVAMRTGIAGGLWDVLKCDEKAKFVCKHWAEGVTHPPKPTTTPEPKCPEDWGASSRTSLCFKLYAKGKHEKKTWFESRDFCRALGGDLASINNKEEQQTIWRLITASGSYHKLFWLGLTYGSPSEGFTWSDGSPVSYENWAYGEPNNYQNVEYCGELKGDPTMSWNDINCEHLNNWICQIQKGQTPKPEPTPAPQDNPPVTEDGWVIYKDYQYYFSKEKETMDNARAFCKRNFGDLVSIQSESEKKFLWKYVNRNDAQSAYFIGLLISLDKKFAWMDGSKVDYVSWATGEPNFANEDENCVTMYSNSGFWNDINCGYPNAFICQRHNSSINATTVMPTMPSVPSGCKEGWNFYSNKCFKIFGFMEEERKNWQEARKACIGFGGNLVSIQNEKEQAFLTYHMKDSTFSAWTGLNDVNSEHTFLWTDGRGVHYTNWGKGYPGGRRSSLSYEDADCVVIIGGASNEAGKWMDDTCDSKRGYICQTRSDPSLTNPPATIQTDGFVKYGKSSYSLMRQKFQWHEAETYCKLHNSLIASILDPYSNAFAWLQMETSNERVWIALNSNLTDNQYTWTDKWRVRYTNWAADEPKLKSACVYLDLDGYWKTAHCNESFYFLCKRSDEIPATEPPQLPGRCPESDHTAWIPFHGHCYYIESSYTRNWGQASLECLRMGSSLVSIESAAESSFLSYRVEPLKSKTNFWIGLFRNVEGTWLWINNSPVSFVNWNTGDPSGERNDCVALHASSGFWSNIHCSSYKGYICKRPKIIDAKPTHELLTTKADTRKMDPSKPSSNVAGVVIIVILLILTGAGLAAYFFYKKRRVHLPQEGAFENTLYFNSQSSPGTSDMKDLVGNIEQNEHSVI

SMILES: OC[C@H]1OC(O)[C@@H](O)[C@@H](O)[C@@H]1O (stereo partly shown) [mannose]
- Kd [1]: ~1000 µM

SMILES: C[C@H]1c2cccc(O)c2C(=O)C2=C(O)[C@]3(O)C(=O)C(C(N)=O)=C(O)[C@@H](N(C)C)[C@@H]3[C@@H](O)[C@@H]21 [Dox, doxycycline]
- recurrence rate [2]: 89%
- survival rate at 60 days [2]: 11%

SMILES: CC(C)C[C@H](NC(=O)[C@H](Cc1ccc(O)cc1)NC(=O)CNC(=O)[C@H](CC(C)C)NC(=O)[C@@H]1CCCN1C(=O)CCCc1cn(CC(=O)NC(COCc2cn(CCO[C@H]3O[C@H](CO)[C@@H](O)[C@H](O)[C@@H]3O)nn2)(COCc2cn(CCO[C@H]3O[C@H](CO)[C@@H](O)[C@H](O)[C@@H]3O)nn2)COCc2cn(CCO[C@H]3O[C@H](CO)[C@@H](O)[C@H](O)[C@@H]3O)nn2)nn1)C(=O)NCC(=O)NCCCC[C@H](NC(=O)[C@H](CCCCN)NC(=O)[C@H](CC(=O)O)NC(=O)[C@@H]1CCCN1C(=O)[C@H](CCCNC(=N)N)NC(=O)[C@H](Cc1c[nH]cn1)NC(=O)[C@H](Cc1c[nH]c2ccccc12)NC(=O)[C@H](CO)NC(=O)[C@H](C)NC(=O)CNC(=O)[C@@H](N)CC(C)C)C(=O)N[C@@H](CC(C)C)C(=O)N[C@H](C(=O)N[C@@H](Cc1ccccc1)C(=O)N[C@@H](Cc1ccccc1)C(=O)N[C@@H](C)C(=O)N[C@@H](CCC(=O)O)C(=O)N[C@@H](CS)C(=O)NCC(=O)O)C(C)C [bsGP] (I: H-LGASWHRPDKKLVFFAECG-OH / II: X1-PLGYLG; amide I:11-II:C; N-terminus and C-terminus assumed)
- localization on EJ cells ([3]; Cy-labeled bsGP, 50 μM, pH 7.4, saline, 37°C, 15 min): observed on the cytomembrane of tumor cells (EJ)
- colocalization with GFP-encoded CXCR4 ([3]; EJ cells transfected with GFP-encoded CXCR4): Overlapping green fluorescence (CXCR4) with red fluorescence (bsGP)
- CD4^+Foxp3^+ Tregs ([4]; saline 8.58%): 6.80%
- granzyme B^+CD8^+ T cells ([4]; saline 9.44%): 19.60%
- proportion of CD45^+CD3^+CD8^+ T cells ([4]; saline 16.3%): 25.8%
- decrease of CD206^+ M2-like TAMs versus saline ([5]; 5- to 10-μm radius): 20%
- number of CD86^+ M1-like TAMs near tumor cells ([5]; 5- to 10-μm radius): up to 6.22 × 10^4
- CD4^+ T cell counts relative to saline ([5]; spatial distance 10 μm): 4.0 fold
- CD8^+ T cell counts relative to saline ([5]; spatial distance 10 μm): 5.5 fold
- CD86^+ counts relative to saline ([5]; spatial distance 10 μm (text: 5- to 10-μm radius)): 2.6 times
- NF-κB phosphorylation in RAW264.7 cells [6]: effectively activated
- body weight loss, EJ xenograft [7]: no obvious loss of body weight
- body weight loss ([8]; C57BL/6 mice): without loss of body weight
- severe systemic toxicity ([8]; intravesical, treatment dose): did not induce severe systemic toxicity
- signs of a deteriorating general condition ([8]; red skin or reduced food consumption): no signs of a deteriorating general condition
- dose dependence of MAPK pathway suppression (pErk, pAkt) ([9]; 0, 20, 50 and 100 μM for 24 hours, 50 μM for 0, 24, 36, 48 hours): suppressed in a dose-dependent manner
- phosphorylation of Erk and Akt ([9]; 50 μM, 24 hours): strongly inhibited
- localization on RAW264.7 cells [10]: observed on the cytomembrane
- CD4^+ T cells in whole tumor slice ([11]; MB49-Luc, C57BL/6, 500 μM, 100 μl, every other day, five times, saline 1.74%): 4.35%
- CD206^+ M2-like TAMs in whole tumor slice ([11]; MB49-Luc, C57BL/6, 500 μM, 100 μl, every other day, five times, saline 20.94%): 13.0%
- increase of CD86^+ M1-like TAMs ([11]; immunofluorescence): 2.3 fold
- increase of CD4^+ T cells [11, 28]: 2.5 fold
- increase of CD8^+ T cells [11, 28]: 2.6 fold
- tumor fibrosis [12]: strongly inhibited
- secondary structure [13]: random coil structure
- cell proliferation capacity [14]: substantially decreased
- signal-to-noise ratio [15]: 7.8 fold
- time of highest tumor accumulation [15]: 4 h
- time to target tumor tissue [15]: ≤ 1 h
- tumor accumulation relative to PepCXCR4 ([15]; 4 hours): nearly fourfold
- retention in tumor tissue ([15]; nanofiber formed in situ): up to 48 hours
- intratumoral secretion of IL-10 [16]: down-regulated
- intratumoral secretion of IL-12 [16]: substantially up-regulated
- intratumoral secretion of TGF-β [16]: down-regulated
- intratumoral secretion of TNF-α [16]: substantially up-regulated
- fluorescence signal at the tumor site [17]: evident fluorescence signals
- body weight loss, MB49-Luc [18]: no obvious loss of body weight
- effect on viability of RAW264.7 cells [19]: no substantial impact
- affinity relative to mannose [20]: about 300 fold
- recurrence rate [2]: 22%
- survival rate at 60 days [2]: 78%
- migration capacity [21]: evidently decreased
- nanofibrillar network on EJ cell surface [22]: presence of a nanofibrillar network
- penetration in tumor tissue [23]: deep penetration capability
- effect on viability of EJ cells [24]: no substantial impact
- increase of M1-like TAMs ([25]; from 14.2 to 25.4%): approximately 11.2%
- decrease of M2-type macrophages ([25]; from 29.2 to 17.3%): approximately 11.9%
- NF-κB phosphorylation in tumor tissues [26]: effectively activated
- phosphorylation levels of Erk and Akt in tumor tissues [27]: strongly inhibited
